# Compound activity (PubChem)
# S100A4 MyoIIA: inhibitors of S100A4-myosin IIA peptide binding, primary screen, biochemical, fluorescence polarization, TAMRA-MyoIIA peptide; Protein S100-A4 (Homo sapiens), P26447; inhibition, % at 10.7 µM; actives 0.14% (n = 360,000);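 active = mean inhibition of at least 70% across replicates, with every replicate also reaching that level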
# Target sequence (P26447 whole entry, looked up): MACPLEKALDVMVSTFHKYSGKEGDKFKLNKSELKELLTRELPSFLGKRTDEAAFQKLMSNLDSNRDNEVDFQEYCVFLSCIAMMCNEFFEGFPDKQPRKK
#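 Test system – S100A4 monomer (human) · Compound – single-point compound testing · Schedule – 5 min incubation before reading · Probe or stimulus – TAMRA-labelled myosin IIA heavy-chain peptide probe, 5 nM · Benchmarks – neutral control DMSO, positive control TFP · Medium – Calcium-containing HEPES buffer, pH 7.2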
# CFTR F508del cor: F508del CFTR correction, initial screen, CFBE line, single point | AID 720511, 2013 | activity (quench increase), % at 7.58 µM | actives 0.36% (n = 350,000) | CFBE cells, YFP halide quenching; stimulated with forskolin plus potentiator P3; % fluorescence drop versus neutral controls;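 active = mean added fluorescence quench of at least 8% versus neutral control, with both replicates also reaching 8%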;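 also: cells transiently co-express mutant CFTR-F508del with the halide-sensitive YFP; corrector assay measuring rescue of mutant channel to the surface after 24 h compound exposure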
# FGF22 binding: binders of human FGF22 protein, primary screen, FGF22 synaptogenesis inhibitor project, biophysical, thermal shift, single point | Fibroblast growth factor 22 (Homo sapiens), Q9HCT0 | recombinant FGF22 thermal shift, SYPRO orange fluorescence; percent of sucrose octasulfate shift, DMSO zero | activity (Tm shift, normalised), % at 9.99 µM | actives 1.5% (n = 340,000);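 active = mean Tm shift, scaled 0 neutral to 100 positive control, at about 1.3% or above, every replicate too, limit read from the data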
# Target sequence (Q9HCT0 whole entry, looked up): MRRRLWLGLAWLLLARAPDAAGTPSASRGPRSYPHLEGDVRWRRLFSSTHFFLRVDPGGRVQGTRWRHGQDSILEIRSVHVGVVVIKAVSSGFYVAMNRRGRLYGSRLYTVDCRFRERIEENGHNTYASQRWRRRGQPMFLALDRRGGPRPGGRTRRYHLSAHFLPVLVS
# dFosB activator: activators of delta FosB homodimer, primary screen, biochemical, fluorescence polarization, TAMRA-CDK5 oligo, single point. activation, % at 25 µM. Protein FosB (Mus musculus), P13346. actives 0.99% (n = 340,000). purified delta FosB; percent of positive-control signal above neutral wells. AID 493131, 2011;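 active = mean activation above about 17%, with every replicate also reaching it, limit read from the data, passing the limit was not always enough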
# Target sequence (P13346 whole entry, looked up): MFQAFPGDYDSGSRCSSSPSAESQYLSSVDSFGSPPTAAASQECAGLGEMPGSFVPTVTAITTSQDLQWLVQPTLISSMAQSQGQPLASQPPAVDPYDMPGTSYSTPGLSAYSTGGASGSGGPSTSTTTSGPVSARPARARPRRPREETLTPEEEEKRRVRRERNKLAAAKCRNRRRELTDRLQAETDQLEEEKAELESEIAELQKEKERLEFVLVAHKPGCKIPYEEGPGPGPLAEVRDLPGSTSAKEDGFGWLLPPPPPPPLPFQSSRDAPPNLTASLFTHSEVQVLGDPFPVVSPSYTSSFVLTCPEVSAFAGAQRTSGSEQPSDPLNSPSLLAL
# * marks the source's active call; other numbers are inactive results; nt = no result given; + = active, no number; ! = not active in a repeat. Most compounds without a hit are left out; they make up all but 2.2% or so of the library.
SMILES,S100A4 MyoIIA,CFTR F508del cor,FGF22 binding,dFosB activator
Cc1ccc(CN2CCNC(=O)C2CC(=O)N(C)CCc2ccccc2)cc1 (configuration not stated),-11.0,1.0,-0.1,-6.3
C=CCn1c(C)cc(-c2csc(NC(=O)CCc3nc4ccccc4c(=O)[nH]3)n2)c1C,-1.9,2.4,-0.1,-4.4
CCN(CC(=O)Nc1c(F)cccc1F)C(=O)CNC(=O)c1cccs1,87.2*,-1.1,-0.3,2.7
O=C(OCc1cc([N+](=O)[O-])cc2c1OCOC2)c1cccnc1SC(F)F,6.5,-1.3,-0.1,-10.2
CCO/C=C1/C(=O)N(C)C(=O)c2cc(OC)ccc21,nt,nt,nt,-8.7
CO[C@@H]1CN(C)C(=O)c2ccc(NS(C)(=O)=O)cc2OC[C@@H](C)N(Cc2cccnc2)C[C@H]1C,nt,2.1,nt,nt
O=C(Nc1ccc2c(c1)OCO2)N[C@H]1CC[C@H](CCNC(=O)C2CCCCC2)O[C@@H]1CO,-4.3,0.8,0.8,nt
CCCCC/C=C\C/C=C\C/C=C\CCCCC(=O)O,-7.7,9.0*,0.0,-10.1
CCOc1ccc(Nc2ccnc3cc(Cl)ccc23)cc1,1.4,-1.9,0.1,2.1
CCCNC(=O)Nc1ccc2c(c1)C(=O)N(C)C[C@@H](OC)[C@H](C)CN(C(=O)c1ccccc1F)[C@H](C)CO2,-9.1,1.5,0.0,nt
CO[C@H]1CN(C)C(=O)c2cc(NC(=O)Nc3cccc(Cl)c3)ccc2OC[C@H](C)N(C)C[C@@H]1C,4.1,-3.3,0.0,nt
N#CNC(=Nc1cccc(F)c1)SCc1cccc(F)c1,-4.9,nt,-0.1,2.7
O=C(NC1CCN(Cc2ccccc2)CC1)c1ccc(Cn2c(=S)[nH]c3ccc(N4CCOCC4)cc3c2=O)cc1,1.7,2.4,-0.1,34.2*
O=C(N/N=C1\CCCc2oc(C(=O)O)cc21)c1ccccc1,-1.4,-1.3,43.2*,-2.0
O=C(CN1C(=O)/C(=C/c2ccc(Cl)cc2)SC1=S)NC1C=CS(=O)(=O)C1 (configuration not stated),2.4,-0.5,-0.1,22.7*
COc1ccc2c3c([nH]c2c1)[C@@H](CO)N(C(=O)NC(C)C)CC31CCN(Cc2ccccc2)CC1,nt,-2.4,nt,nt
Cc1nn(C)cc1NC(=O)C[C@@H]1CC[C@@H]2[C@@H](COc3ccc(NC(=O)C(C)C)cc3C(=O)N2C)O1,nt,3.8,-0.1,nt
Oc1ccc(/C=N/Nc2ncc(Br)cn2)c(O)c1,nt,nt,nt,-6.9
Cc1nnc(SCCOc2ccccc2)s1,1.9,-2.5,44.1*,-0.8
O=C(O)c1cc2n(n1)C(C(F)(F)F)CC(C1CC1)N2 (configuration not stated),-0.3,2.8,43.2*,-3.1
Cc1nc(Cc2nnc(SCC(=O)N3c4ccccc4NC(=O)C3(C)C)o2)cs1,-1.4,-2.6,43.4*,nt
O=C(CSc1ccc(Cl)cc1)NCc1ccncc1,-1.8,0.1,43.0*,-1.3
CC1=C(C(=O)N(C)C)CC(CC(=O)NCc2cccc3ccccc23)C(=O)N1CCCN1CCCC1=O (configuration not stated),-8.0,8.3*,-0.2,nt
O=c1cccc2n1Cc1cc3ccccc3nc1-2,-6.4,-0.5,43.7*,-5.3
Cc1cc(C(=O)Nc2ccc3c(c2)C(=O)N(C)[C@H]2CC[C@@H](CC(=O)NCC(F)(F)F)O[C@H]2CO3)no1,-2.5,0.4,nt,nt
SMILES,S100A4 MyoIIA,CFTR F508del cor,FGF22 binding,dFosB activator
Cn1c(SCC(=O)Nc2nccs2)nnc1-c1ccc(S(=O)(=O)N2CCCC2)cc1,nt,nt,nt,-3.2
COc1cccc(/C=N/NC(=O)c2c(-c3ccccc3)noc2C)c1O,nt,nt,nt,-6.8
CC(=O)Nc1ccc(S(=O)(=O)NC2=C(N3CCN(Cc4ccccc4)CC3)C(=O)c3ccccc3C2=O)cc1,-10.8,14.8*!,-0.7,-3.5
O=C(CN1CCN(Cc2ccc(Cl)cc2)C1=O)NCc1cccs1,-1.6,-1.9,43.9*,-1.0
COc1ccc(Cc2c(C(C)(C)C)nc3c(C)cc(Br)cn23)c(C)c1,-0.5,3.7,43.5*,nt
CCc1nc2ccccc2n1CCc1ccccc1,-12.0,-0.7,0.2,-3.6
O=C(CCCn1c(=S)[nH]c2ccsc2c1=O)NCc1ccco1,nt,nt,nt,-7.2
O=C(C[C@H]1C=C[C@H](NC(=O)c2ccc(F)cc2)[C@H](CO)O1)NCc1ccncn1,116.4*,-1.3,-0.7,nt
COc1ccc(/C=C(\C#N)C(=O)OCC(=O)NCc2ccccc2)cc1,-1.0,-2.6,33.8*,1.2
CCCNC(=O)[C@H]1[C@H](CO)[C@H]2Cn3c(ccc(-c4cccc(OC)c4)c3=O)[C@H]2N1Cc1nccs1,-4.8,-0.5,nt,nt
CN(CCc1cnn(C)c1)C(=O)CCc1nnc(CCCc2ccccc2)o1,3.8,5.0,43.3*,-0.1
O=C(CN1C(=O)/C(=C/c2ccc(F)cc2)SC1=S)NC1C=CS(=O)(=O)C1 (configuration not stated),1.5,-0.2,-0.1,26.1*
COc1cccc2sc(Nc3nc4ccc(NC(C)=O)cc4s3)nc12,7.0,nt,-0.1,34.7*
CO[C@@H]1CN(C)C(=O)c2cc(NC(=O)C3CCOCC3)ccc2OC[C@H](C)N(CC2CC2)C[C@H]1C,27.4,-2.5,-0.5,nt
COc1ccc(S(=O)(=O)N(C)C[C@@H]2Oc3ccc(NC(=O)c4ccncc4)cc3C(=O)N([C@@H](C)CO)C[C@@H]2C)cc1,4.8,-1.6,-0.1,nt
CO[C@H](CN(C)C(=O)c1cnccn1)[C@@H](C)CN([C@H](C)CO)S(=O)(=O)c1ccc(C)cc1,-1.4,-0.2,0.0,nt
Cc1ccc(S(=O)(=O)NC(=O)Nc2c(C)n(C)n(-c3ccccc3)c2=O)cc1,-0.3,0.0,0.0,1.9
CC1(C#CC[N+]2(C)CCCCC2)CCC2C(O1)c1ccccc1OC2(C)C (configuration not stated),-8.4,-1.9,43.6*,-7.7
CCOC(=O)c1cc(-c2cccnc2)nn1-c1ccccc1C,-0.6,-2.1,43.5*,-3.7
C=CCSc1ncc(C(=O)OCC)c(N)n1,-1.6,-0.9,43.2*,-12.6
COc1cccc(NC(=O)N[C@@H]2C=C[C@@H](CC(=O)NCc3ccncn3)O[C@@H]2CO)c1,90.0*,-0.6,-0.7,nt
COc1cc2[nH]c(=O)n(CCCC(=O)N3CC=C(c4ccccc4)CC3)c(=O)c2cc1OC,nt,nt,nt,-17.8
O=C(NC1CCN(Cc2ccccc2)CC1)c1cc(S(=O)(=O)N2CCOCC2)ccc1Cl,-14.0,15.3*,0.7,-2.3
CC(C)(C)c1ccc(-c2nc3[nH]c(=O)cc(NC(=O)c4ccco4)n3n2)cc1,-1.4,-1.5,13.7*,-14.6
O=C(CCN1C(=O)/C(=C\c2ccc(F)cc2)SC1=S)Nc1ccc(O)cc1,-1.3,1.9,-0.1,32.3*
